Read-outs that look alike come from different tables or passages of the source. Where no end group is shown, it is not given here.

One series relates to rat RBCs. The experiment in a line: Hemolysis assay. Type of series: cell-based. The following applies: 62.5–1000 μg/mL, 37 °C, 30 min. The gist of the method:
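Rat RBCs in glycine-buffered stabilizing saline were exposed to test peptide at 62.5, 125, 250, 500 or 1000 μg/mL for 30 min at 37 °C in a water bath, then centrifuged. Supernatant absorbance was read at 540 nm. RBCs in stabilizing buffer defined 0% hemolysis and 0.1% SDS (final) defined 100%.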

Series [1] is described as follows: Cytotoxicity assay. The series is classed as cell-based, mouse. In short, it runs like this: (§1)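 Cells seeded at 10,000 per well and grown 24 h. They were then given medium containing 6.25–50 μg/mL peptide, with medium alone as control, for 24 h at 37 °C, 5% CO2. CCK-8 reagent was added and incubated 1 h at 37 °C, and absorbance read at 450 nm. Cytotoxicity was calculated from the OD values.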

In another series the test system is NIH/3T3. The experiment in a line: Cytotoxicity assay. The following applies: NIH/3T3; 6.25–50 μg/mL; 24 h. Type of series: cell-based, mouse. The gist of the method: as §1
Series [2] is described as follows: Cytotoxicity assay. Type of series: cell-based, human. In short, it runs like this:
as §1

Series [3] deals with HUVECs. Put plainly: Cytotoxicity assay. Type of series: cell-based, human. The following applies: HUVECs; 6.25–50 μg/mL; 24 h. In short, it runs like this: as §1
The subject of series [4] is HUVECs. The experiment in a line: Wound healing assay. The series is classed as cell-based, human. The following applies: 25 μg/mL, 8 h, vs control. In short, it runs like this:
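A confluent HUVEC monolayer was scratched with a sterile 200 μL pipette tip and debris washed off with PBS. Medium containing peptide at 25 μg/mL was added, and cells migrated 8 h at 37 °C. Bright-field images were taken at 0 and 8 h and wound areas measured by image analysis. Percent closure was computed from initial area minus 8-h area. Three experiments were run, each in triplicate wells.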

In series [5] the test system is HUVECs. The experiment in a line: Tube formation assay with H2O2-generated ROS. The series is classed as cell-based, human. The following applies: 25 μg/mL, 24 h. The gist of the method:
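Confluent HUVECs were harvested and seeded at 1 × 10^4 cells per chamber on basement membrane matrix (Geltrex)-coated chamber slides. ROS groups received H2O2 (200 μM solution). Parent and metabolite peptides were each at 25 μg/mL in medium. After 24 h incubation, tubular networks were imaged by bright-field microscopy and tube parameters quantified by image analysis.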

Series [6] has as its system CPB, porcine carboxypeptidase. The following applies: cited from earlier work.
The target of series [7] is SARS-CoV-2 main protease (M^pro) (SARS-CoV-2 (Wuhan-Hu-1 isolate)) (UniProt P0DTD1).
Series [8] addresses T1, SARS-CoV-2 main protease (M^pro) (SARS-CoV-2 (Wuhan-Hu-1 isolate), UniProt P0DTD1). Put plainly: cell-based or functional assay.
Series [9] concerns the target T1, SARS-CoV-2 main protease (M^pro). Put plainly: ITC. (Isothermal titration calorimetry measures the heat released or taken up as one component is titrated into another.)

By viability is commonly meant the share of living cells, or the viability signal relative to a control. Higher therefore signals better survival. As for `CC[C@H](C)[C@H](NC(=O)[C@H](CCC(=O)O)NC(=O)[C@H](C)NC(=O)[C@H](CCSC)NC(=O)[C@H](CC(=O)O)NC(=O)[C@@H]1CCCN1C(=O)[C@H](CCCCN)NC(=O)[C@H](CC(=O)O)NC(=O)[C@H](CO)NC(C)=O)C(=O)N[C@@H](CCC(=O)O)C(=O)N[C@@H](CCCCN)C(=O)N[C@@H](Cc1ccccc1)C(=O)N[C@@H](CC(=O)O)C(=O)N[C@@H](CCCCN)C(=O)N[C@@H](CO)C(=O)N[C@@H](CCCCN)C(=O)N[C@@H](CC(C)C)C(=O)N[C@@H](CCCCN)C(=O)N[C@@H](CCCCN)C(=O)N[C@H](C(=O)N[C@@H](CCC(=O)O)C(=O)N[C@H](C(=O)N[C@@H](CCC(N)=O)C(=O)N[C@@H](CCC(=O)O)C(=O)N[C@@H](CCCCN)C(=O)N[C@@H](CC(N)=O)C(=O)N1CCC[C@H]1C(=O)N[C@@H](CC(C)C)C(=O)N1CCC[C@H]1C(=O)N[C@@H](CO)C(=O)N[C@@H](CCCCN)C(=O)N[C@@H](CCC(=O)O)C(=O)N[C@H](C(=O)N[C@H](C(=O)N[C@@H](CCC(=O)O)C(=O)N[C@@H](CCC(N)=O)C(=O)N[C@@H](CCC(=O)O)C(=O)N[C@@H](CCCCN)C(=O)N[C@@H](CCC(N)=O)C(=O)N[C@@H](C)C(=O)NCC(=O)N[C@@H](CCC(=O)O)C(=O)N[C@@H](CO)C(=O)O)[C@@H](C)CC)[C@@H](C)O)[C@@H](C)O)[C@@H](C)O` [Ac-Tβ4, Acetyl-thymosin β4], the “hemolytic activity, OD values compared to 0.1 % SDS” value with rat RBCs is on record as less than 1.5%. Further, the viability in “Cytotoxicity assay [1]” and in “Cytotoxicity assay [2]” was greater than 90% throughout. In addition, the cytotoxicity entry with NIH/3T3 and with HUVECs [3] was “No cytotoxicity” each time. Also, the wound closure entry in the series with HUVECs [4] is “significantly enhanced wound closure”. Also, in the series on HUVECs [5], the “tube formation under H2O2 (ROS scavenging)” value is recorded as “failed to mitigate ROS-induced damage”.
Take “Ac-Tβ4_31-43: peptide metabolite of Ac-Tβ4, amino acids 31-43 (KETIEQEKQAGES; Thymosin beta-4; UniProt P62328 32-44, looked up, fragment)”: the “detected as metabolite of Ac-Tβ4: CPB” value in series [6] is “D ^a”.
FDKS peptide displayed an IC50 of inhibition of SARS-CoV-2 M^pro, FRET-based enzymatic assay in [7] of 63.2 µM.
Usually Kd stands for the equilibrium constant for the complex coming apart. A higher Kd goes with lower affinity. By stoichiometry N is commonly meant a count of units in the complex or per binding partner. Take Ac-SDKPDMAEIEKFDK [Ac-Tβ_(1-14), acetyl-thymosin β4 (amino acids 1-14)]: the “IC50 of inhibition of SARS-CoV-2 M^pro, FRET-based enzymatic assay” value in [8] was 26.1 µM. Further, in series [9], the Kd is 19.4 µM, the dH was 40.3 kcal/mol and the “stoichiometry N” value was 1.05.
Regarding Ac-SDKPDMAEIEKFDKSKL [Ac-Tβ_(1-17), acetyl-thymosin β4 (amino acid 1-17)], the “IC50 of inhibition of SARS-CoV-2 M^pro, FRET-based enzymatic assay” value in series [8] stood at 22.4 µM. Besides, in [9], the Kd came out at 22 µM, the dH is -11.4 kcal/mol and the “stoichiometry N” value was found to be 0.87.

The values above are taken from paper PMC11964602 (Bioactive Materials, 2025).
